From ChEMBL document CHEMBL5033991, “Targeting the FtsZ Allosteric Binding Site with a Novel Fluorescence Polarization Screen, Cytological and Structural Approaches for Antibacterial Discovery” (J Med Chem, 2021)
pKd: −log10 of the molar value. In brackets after ≈: the same amount, converted by molar mass. Activity calls are given as the source filed them. No cut-off for these calls is given here.

Tests used:
Bacillus subtilis [1] = assay: Inhibition of Bacillus subtilis cell division assessed as induction of filamentous phenotype at 25 to 100 uM incubated for 1.5 hrs by fluorescence microscopic analysis; format: functional, organism-based; settings: dose 25-100 µM
In short: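 B. subtilis grown in cation-adjusted Mueller–Hinton broth to A600 0.1–0.2, then treated 1.5 h with fluorescent benzamide probe. Cells imaged by fluorescence microscopy using the probe's own fluorescence; filamentous phenotype scored as division inhibition.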

[2] = biological target: T1, Cell division protein FtsZ (Bacillus subtilis) (UniProt A5Z1V5); assay: Binding affinity to Bacillus subtilis FtsZ assessed as decrease in fluorescence anisotropy values at 20 to 200 uM by fluorescence anisotropy analysis; settings: dose 20-200 µM
T1 sequence (whole entry): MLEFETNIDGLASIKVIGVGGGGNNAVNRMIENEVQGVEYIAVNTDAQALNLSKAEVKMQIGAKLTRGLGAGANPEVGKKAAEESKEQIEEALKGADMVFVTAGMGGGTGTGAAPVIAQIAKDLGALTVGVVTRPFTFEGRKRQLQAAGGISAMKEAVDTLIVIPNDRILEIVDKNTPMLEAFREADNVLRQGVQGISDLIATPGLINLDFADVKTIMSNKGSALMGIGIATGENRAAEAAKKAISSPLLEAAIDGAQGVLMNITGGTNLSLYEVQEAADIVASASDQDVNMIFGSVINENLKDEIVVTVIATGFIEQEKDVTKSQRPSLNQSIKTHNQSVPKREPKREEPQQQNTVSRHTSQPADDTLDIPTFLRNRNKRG
In short: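 Screen: probe (S)-2 (3 μM) with glutaraldehyde-cross-linked BsFtsZ-GMPCPP polymers (8 μM binding sites), each compound at 20 and 200 μM; raw anisotropy compared with partially bound probe, free probe and DMSO vehicle controls (2%, 4%). Hits checked for total intensity changes and with replicates lacking FtsZ.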

Bacillus subtilis [3] = assay: Antimicrobial activity against Bacillus subtilis 168 assessed as inhibition of cell division incubated for 1.5 hrs by phase contrast microscopic analysis; format: functional
In short: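 B. subtilis 168 grown in cation-adjusted Mueller–Hinton broth at 37 °C to A600 0.1–0.2, then incubated with compound or DMSO vehicle. Cells observed by microscopy and cell lengths measured; division inhibition expressed as minimal division inhibitory concentration.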

IMR-90 = assay: Cytotoxicity against human IMR-90 cells assessed as reduction in cell viability at MIC measured after 48 hrs by MTT assay; format: cell-based; settings: imr-90, 48 h
[4] = biological target: T1, Cell division protein FtsZ (Bacillus subtilis); assay: Competitive binding affinity to Bacillus subtilis FtsZ at 10 uM in presence of PC190723 by fluorescence anisotropy analysis
In short: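 Probe (10 μM) in buffer mixed with unassembled BsFtsZ (10 μM), then GMPCPP (0.1 mM). Polymerization started with MgCl2 (10 mM), anisotropy read 5–10 min later. PC190723 (10 μM) then added to displace probe, with anisotropy read 5 min after. Measured at 25 °C in an L-format spectrofluorometer at each probe's excitation/emission maxima.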

[5] = biological target: T1, Cell division protein FtsZ (Bacillus subtilis); assay: Binding affinity to Bacillus subtilis FtsZ polymer assessed as dissociation constant by fluorescence anisotropy analysis
[6] = biological target: T2, Cell division protein FtsZ (Bacillus subtilis, UniProt A5Z1V5); assay: Displacement of free fluorescent probe from inter domain cleft of stabilized Bacillus subtilis FtsZ assessed as dissociation constant in presence of GMPCPP by fluorescence anisotropy analysis
T2 sequence (A5Z1V5 whole entry): T1 sequence (whole entry)
In short: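 BsFtsZ polymers assembled in HEPES buffer pH 6.8 with 10 mM MgCl2 and GMPCPP, cross-linked with 0.15% glutaraldehyde, quenched with NaBH4. Competitor titrated into 7–8 μM polymers plus (S)-2 (3 μM) or 2–3 μM polymers plus (R)-5 (3 μM), 0.1 mM GMPCPP, 25 °C. Initial probe bound fraction 0.4–0.5; KD numerically fitted by competition model; mean ± SEM.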

[7] = system: Staphylococcus epidermidis; assay: Antimicrobial activity against Staphylococcus epidermidis assessed as inhibition of bacterial growth by CLSI based broth macrodilution method; format: functional
In short: (§1)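 Cells grown in cation-adjusted Mueller–Hinton broth at 37 °C to A600 0.1–0.2, then exposed to compound or DMSO vehicle. MIC by broth macrodilution as the lowest concentration inhibiting growth.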

[8] = system: Staphylococcus haemolyticus; assay: Antimicrobial activity against Staphylococcus haemolyticus assessed as inhibition of bacterial growth by CLSI based broth macrodilution method; format: functional; in short: as §1
Bacillus subtilis [9] = assay: Inhibition of Bacillus subtilis 168 cell division at 0.75 mM measured after 3 hrs by phase-contrast microscopic analysis; format: functional, organism-based
In short: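 B. subtilis 168 grown in CAMHB at 37 °C to A600 0.1–0.2, exposed 3 h to compound or DMSO; cell lengths measured from phase-contrast images (n ≥ 30 cells).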

[10] = biological target: T1, Cell division protein FtsZ (Bacillus subtilis); assay: Inhibition of GFP-tagged FtsZ in Bacillus subtilis SU570 assessed as induction of irregular shaped z-ring formation at 0.2 uM incubated for 1.5 hrs; settings: dose 200.0 µM, in the assay text read “0.2 mM” for “0.2 uM”
In short: (§2)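 B. subtilis SU570 expressing FtsZ-GFP grown in cation-adjusted Mueller–Hinton broth at 30 °C to A600 0.1–0.2, then grown 1.5 h with compound or DMSO vehicle. FtsZ-GFP localization (Z-rings, foci) assessed by fluorescence microscopy.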

[11] = biological target: T1, Cell division protein FtsZ (Bacillus subtilis); assay: Inhibition of GFP-tagged FtsZ in Bacillus subtilis SU570 assessed as delocalization into punctate foci at 0.2 uM incubated for 1.5 hrs; settings: dose 200.0 µM, in the assay text read “0.2 mM” for “0.2 uM”; in short: as §2
[12] = biological target: T1, Cell division protein FtsZ (Bacillus subtilis); assay: Induction of Bacillus subtilis FtsZ polymerization at 0.1 mM measured after 5 to 10 mins by fluorescence anisotropy analysis; settings: time 5-10 min

Structure (SMILES): CCC[C@H](COc1ccc(F)c(C(N)=O)c1F)Nc1ccc([N+](=O)[O-])c2nonc12
- inhibition (Bacillus subtilis [1]): Active

Structure (SMILES): O=C(Oc1cc(OC(=O)c2cc(O)cc(O)c2)c2ccccc2c1)c1ccc(O)c(O)c1
- Activity [2]: Active

Structure (SMILES): Clc1cccc(COc2cccc(-c3ncc[nH]3)c2)c1
- MIC (Bacillus subtilis [3]): 50 µM (≈ 14.2 µg/mL)

Structure (SMILES): NC(=O)c1cccc(NCc2cccc(Cl)c2)c1
- Activity [2]: inactive

Structure (SMILES): NC(=O)c1c(F)ccc(OCCNc2cccc(C(F)(F)F)c2)c1F
- Activity (IMR-90): Non-Toxic

Structure (SMILES): NC(=O)c1c(F)ccc(OCc2cccc(C(F)(F)F)c2)c1F
- Activity (IMR-90): Non-Toxic

Structure (SMILES): O=C(O)CCN(Cc1ccccc1)Cc1cccc(Sc2ccccc2)c1
- Activity [2]: inactive

Structure (SMILES): CCC[C@H](COc1ccc(F)c(C(N)=O)c1F)Nc1cccc(C(F)(F)F)c1
- Activity (IMR-90): Non-Toxic

Structure (SMILES): NC(=O)c1c(F)ccc(OCc2cccc(Cl)c2)c1F
- Activity (IMR-90): Non-Toxic

Structure (SMILES): NC(=O)c1ccc(NCc2cccc(Cl)c2)cc1
- Activity [2]: inactive

Structure (SMILES): CCCC(CNc1ccc([N+](=O)[O-])c2nonc12)Oc1ccc(F)c(C(N)=O)c1F (centres undefined)
- Activity [4]: Active

Structure (SMILES): NC(=O)c1c(F)ccc(OCc2nc3cc(Cl)cnc3s2)c1F
- Activity [5]: < 0.1 µM
- pKd [6]: > 7.00

Structure (SMILES): CCC[C@@H](CNc1ccc([N+](=O)[O-])c2nonc12)Oc1ccc(F)c(C(N)=O)c1F
- inhibition (Bacillus subtilis [1]): Active

Structure (SMILES): NC(=O)c1c(F)ccc(OCCNc2ccc([N+](=O)[O-])c3nonc23)c1F
- Activity [4]: Active

Structure (SMILES): CCCC(COc1ccc(F)c(C(N)=O)c1F)Nc1cccc(C(F)(F)F)c1 (racemic)
- MIC [7]: 50 µM (≈ 20.1 µg/mL)
- MIC [8]: 50 µM (≈ 20.1 µg/mL)

Structure (SMILES): CCCCCC(CNc1ccc([N+](=O)[O-])c2nonc12)Oc1ccc(F)c(C(N)=O)c1F (centres undefined)
- Activity [4]: inactive

Structure (SMILES): Oc1ccc(/C=C/c2cc(O)cc(O)c2)cc1
- Activity [2]: inactive

Structure (SMILES): CN(Cc1cccc(Cl)c1)c1cccc(C(N)=O)c1
- inhibition (Bacillus subtilis [9]): Active
- inhibition [10]: Active
- inhibition [11]: Active
- Activity [2]: inactive

Structure (SMILES): CCCC(COc1ccc(F)c(C(N)=O)c1F)Nc1ccc([N+](=O)[O-])c2nonc12 (centres undefined)
- Activity [4]: Active

Structure (SMILES): CCN(CC)CCNc1nc(/C=C/c2ccc(Cl)cc2)nc2cc3ccccc3cc12
- Activity [2]: inactive

Structure (SMILES): CC1=CC(=O)c2c(O)cccc2C1=O
- Activity [2]: inactive

Structure (SMILES): FC(F)(F)c1cccc(COc2cccc(-c3ncc[nH]3)c2)c1
- MIC (Bacillus subtilis [3]): 50 µM (≈ 15.9 µg/mL)

Structure (SMILES): NC(c1cccc(OCc2cccc(Cl)c2)c1)C(F)(F)F (centres undefined)
- MIC (Bacillus subtilis [3]): 250 µM (≈ 78.9 µg/mL)

Structure (SMILES): CCCCCCCCC(CNc1ccc([N+](=O)[O-])c2nonc12)Oc1ccc(F)c(C(N)=O)c1F (centres undefined)
- Activity [4]: inactive

Structure (SMILES): CCC[C@@H](COc1ccc(F)c(C(N)=O)c1F)Nc1ccc([N+](=O)[O-])c2nonc12
- inhibition (Bacillus subtilis [1]): Active

Structure (SMILES): CN(Cc1cccc(Cl)c1)c1ccc(C(N)=O)cc1
- Activity [2]: inactive

Structure (SMILES): O=C(O)C(=O)c1cn(Cc2ccccc2)c2ccc(-c3ccc(OC(F)(F)F)cc3)cc12
- Activity [2]: inactive

Structure (SMILES): Nc1nc2c(ncn2[C@@H]2O[C@H](CO[P@@](=O)(O)C[P@@](=O)(O)OP(=O)(O)O)[C@@H](O)[C@H]2O)c(=O)[nH]1
- Activity [12]: Active

Structure (SMILES): CCC[C@H](CNc1ccc([N+](=O)[O-])c2nonc12)Oc1ccc(F)c(C(N)=O)c1F
- inhibition (Bacillus subtilis [1]): inactive
